# From ChEMBL document CHEMBL4402599 (J Med Chem, 2020)
# Tests used:
# [1] = molecular target: T1, Inositol 1,4,5-trisphosphate-gated calcium channel ITPR1 (Rattus norvegicus, UniProt P29994); experiment: Displacement of [3H]-IP3 from IP3R1 in Wistar rat cerebellar membrane measured after 5 mins by liquid scintillation counting method; assay type: cell membranes, Cerebellum
# [2] = molecular target: Inositol 1,4,5-trisphosphate-gated calcium channel ITPR1 (Rattus norvegicus) (UniProt P29994); experiment: Agonist activity at rat IP3R1 expressed in HEK cells assessed as increase in calcium release in cytosol by measuring fluorescence signal by Mag-Fluo4 dye based assay relative to control; assay type: cell-based
# Procedure, shortened: (§1)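 HEK-293 cells lacking all three IP3R subtypes (CRISPR), stably transfected with rat IP3R1 (S1 splice site absent), G418-selected monoclonal line. ER loaded with Mag-Fluo-4 AM (20 μM, 1 h, 22 °C), saponin-permeabilized, in Ca2+-free cytosol-like medium, pH 7.0, 220 nM free Ca2+. MgATP 1.5 mM loads stores, CPA 10 μM added, ligand 60 s later. Read-out is fluorescence at 485/520 nm, 20 °C. Release is % of (Ffull − Fempty). Hill fit; 5–11 experiments in duplicate.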
# [3] = molecular target: Inositol 1,4,5-trisphosphate-gated calcium channel ITPR1 (Rattus norvegicus) (UniProt P29994); experiment: Ratio of EC50 for agonist activity at rat IP3R1 expressed in HEK cells assessed as increase in calcium release in cytosol by measuring fluorescence signal by Mag-Fluo4 dye based assay to Kd for binding affinity to IP3R1 in Wistar rat cerebellar membrane; assay type: cell-based
# Procedure, shortened: (§2)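 Ratio of EC50 from Mag-Fluo-4 Ca2+ release in permeabilized rat IP3R1-HEK cells to Kd from [3H]-IP3 competition with rat cerebellar membranes. Calculated from the difference of log values (pEC50 − pKd); given as mean with 95% CI.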
# [4] = Stability of compound assessed as basic hydrolysis at pH 10 measured after 1 week by H-NMR spectroscopy; assay type: physicochemical; conditions: buffer, pH 10, 168 h
# Procedure, shortened: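 Kept at pH 10 for one week and checked for degradation.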
# [5] = Stability of compound in D2O at pH 7 under room temperature measured after 2 months by H-NMR spectroscopy; assay type: physicochemical; conditions: buffer, pH 7, 1461 h
# Procedure, shortened: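 Triethylammonium salt left in D2O at pH 7, room temperature; degradation followed over time.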
# [6] = molecular target: T1, Inositol 1,4,5-trisphosphate-gated calcium channel ITPR1; experiment: Agonist activity at rat IP3R1 expressed in HEK cells assessed as increase in calcium release in cytosol by measuring fluorescence signal by Mag-Fluo4 dye based assay; assay type: cell-based
# [7] = Stability of compound assessed as basic hydrolysis at pH 14 measured after 1 day by H-NMR spectroscopy; assay type: physicochemical; conditions: buffer, pH 14, 24 h
# Procedure, shortened: (§3)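 Hydrolysis followed after 1 day at pH 1 or at pH 14.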
# [8] = Stability of compound assessed as acidic hydrolysis at pH 1 measured after 1 day by H-NMR spectroscopy; assay type: physicochemical; conditions: buffer, pH 1, 24 h; procedure, shortened: as §3
# [9] = molecular target: Inositol 1,4,5-trisphosphate-gated calcium channel ITPR1 (Rattus norvegicus) (UniProt P29994); experiment: Agonist activity at rat IP3R1 expressed in HEK cells assessed as increase in calcium release in cytosol by measuring fluorescence signal at 300 uM by Mag-Fluo4 dye based assay relative to control; assay type: cell-based; procedure, shortened: as §1
# [10] = molecular target: T1, Inositol 1,4,5-trisphosphate-gated calcium channel ITPR1; experiment: Partial agonist activity at rat IP3R1 expressed in HEK cells assessed as increase in calcium release in cytosol by measuring fluorescence signal by Mag-Fluo4 dye based assay; assay type: cell-based; procedure, shortened: as §1
# [11] = molecular target: Inositol 1,4,5-trisphosphate-gated calcium channel ITPR1 (Rattus norvegicus) (UniProt P29994); experiment: Ratio of EC39 for partial agonist activity at rat IP3R1 expressed in HEK cells assessed as increase in calcium release in cytosol by measuring fluorescence signal by Mag-Fluo4 dye based assay to Kd for binding affinity to IP3R1 in Wistar rat cerebellar membrane; assay type: cell-based
# [12] = molecular target: Inositol 1,4,5-trisphosphate-gated calcium channel ITPR1 (Rattus norvegicus) (UniProt P29994); experiment: Ratio of EC50 for partial agonist activity at rat IP3R1 expressed in HEK cells assessed as increase in calcium release in cytosol by measuring fluorescence signal by Mag-Fluo4 dye based assay to Kd for binding affinity to IP3R1 in Wistar rat cerebellar membrane; assay type: cell-based; procedure, shortened: as §2
# [13] = molecular target: Inositol 1,4,5-trisphosphate-gated calcium channel ITPR1 (Rattus norvegicus) (UniProt P29994); experiment: Partial agonist activity at rat IP3R1 expressed in HEK cells assessed as increase in calcium release in cytosol by measuring fluorescence signal by Mag-Fluo4 dye based assay relative to inositol-1,4,5-triphosphate; assay type: cell-based; procedure, shortened: as §1
# [14] = Drug degradation at 4 degree C measured after 3 weeks by 31P-NMR analysis; assay type: physicochemical; conditions: read-out: Drug degradation
# [15] = Drug metabolism assessed as catalytic hydrogenolysis by measuring beta-D-glucopyranosyl 1,3,4-trisphosphate triethylammonium formation by 31P-NMR analysis
# T1 sequence (P29994 whole entry): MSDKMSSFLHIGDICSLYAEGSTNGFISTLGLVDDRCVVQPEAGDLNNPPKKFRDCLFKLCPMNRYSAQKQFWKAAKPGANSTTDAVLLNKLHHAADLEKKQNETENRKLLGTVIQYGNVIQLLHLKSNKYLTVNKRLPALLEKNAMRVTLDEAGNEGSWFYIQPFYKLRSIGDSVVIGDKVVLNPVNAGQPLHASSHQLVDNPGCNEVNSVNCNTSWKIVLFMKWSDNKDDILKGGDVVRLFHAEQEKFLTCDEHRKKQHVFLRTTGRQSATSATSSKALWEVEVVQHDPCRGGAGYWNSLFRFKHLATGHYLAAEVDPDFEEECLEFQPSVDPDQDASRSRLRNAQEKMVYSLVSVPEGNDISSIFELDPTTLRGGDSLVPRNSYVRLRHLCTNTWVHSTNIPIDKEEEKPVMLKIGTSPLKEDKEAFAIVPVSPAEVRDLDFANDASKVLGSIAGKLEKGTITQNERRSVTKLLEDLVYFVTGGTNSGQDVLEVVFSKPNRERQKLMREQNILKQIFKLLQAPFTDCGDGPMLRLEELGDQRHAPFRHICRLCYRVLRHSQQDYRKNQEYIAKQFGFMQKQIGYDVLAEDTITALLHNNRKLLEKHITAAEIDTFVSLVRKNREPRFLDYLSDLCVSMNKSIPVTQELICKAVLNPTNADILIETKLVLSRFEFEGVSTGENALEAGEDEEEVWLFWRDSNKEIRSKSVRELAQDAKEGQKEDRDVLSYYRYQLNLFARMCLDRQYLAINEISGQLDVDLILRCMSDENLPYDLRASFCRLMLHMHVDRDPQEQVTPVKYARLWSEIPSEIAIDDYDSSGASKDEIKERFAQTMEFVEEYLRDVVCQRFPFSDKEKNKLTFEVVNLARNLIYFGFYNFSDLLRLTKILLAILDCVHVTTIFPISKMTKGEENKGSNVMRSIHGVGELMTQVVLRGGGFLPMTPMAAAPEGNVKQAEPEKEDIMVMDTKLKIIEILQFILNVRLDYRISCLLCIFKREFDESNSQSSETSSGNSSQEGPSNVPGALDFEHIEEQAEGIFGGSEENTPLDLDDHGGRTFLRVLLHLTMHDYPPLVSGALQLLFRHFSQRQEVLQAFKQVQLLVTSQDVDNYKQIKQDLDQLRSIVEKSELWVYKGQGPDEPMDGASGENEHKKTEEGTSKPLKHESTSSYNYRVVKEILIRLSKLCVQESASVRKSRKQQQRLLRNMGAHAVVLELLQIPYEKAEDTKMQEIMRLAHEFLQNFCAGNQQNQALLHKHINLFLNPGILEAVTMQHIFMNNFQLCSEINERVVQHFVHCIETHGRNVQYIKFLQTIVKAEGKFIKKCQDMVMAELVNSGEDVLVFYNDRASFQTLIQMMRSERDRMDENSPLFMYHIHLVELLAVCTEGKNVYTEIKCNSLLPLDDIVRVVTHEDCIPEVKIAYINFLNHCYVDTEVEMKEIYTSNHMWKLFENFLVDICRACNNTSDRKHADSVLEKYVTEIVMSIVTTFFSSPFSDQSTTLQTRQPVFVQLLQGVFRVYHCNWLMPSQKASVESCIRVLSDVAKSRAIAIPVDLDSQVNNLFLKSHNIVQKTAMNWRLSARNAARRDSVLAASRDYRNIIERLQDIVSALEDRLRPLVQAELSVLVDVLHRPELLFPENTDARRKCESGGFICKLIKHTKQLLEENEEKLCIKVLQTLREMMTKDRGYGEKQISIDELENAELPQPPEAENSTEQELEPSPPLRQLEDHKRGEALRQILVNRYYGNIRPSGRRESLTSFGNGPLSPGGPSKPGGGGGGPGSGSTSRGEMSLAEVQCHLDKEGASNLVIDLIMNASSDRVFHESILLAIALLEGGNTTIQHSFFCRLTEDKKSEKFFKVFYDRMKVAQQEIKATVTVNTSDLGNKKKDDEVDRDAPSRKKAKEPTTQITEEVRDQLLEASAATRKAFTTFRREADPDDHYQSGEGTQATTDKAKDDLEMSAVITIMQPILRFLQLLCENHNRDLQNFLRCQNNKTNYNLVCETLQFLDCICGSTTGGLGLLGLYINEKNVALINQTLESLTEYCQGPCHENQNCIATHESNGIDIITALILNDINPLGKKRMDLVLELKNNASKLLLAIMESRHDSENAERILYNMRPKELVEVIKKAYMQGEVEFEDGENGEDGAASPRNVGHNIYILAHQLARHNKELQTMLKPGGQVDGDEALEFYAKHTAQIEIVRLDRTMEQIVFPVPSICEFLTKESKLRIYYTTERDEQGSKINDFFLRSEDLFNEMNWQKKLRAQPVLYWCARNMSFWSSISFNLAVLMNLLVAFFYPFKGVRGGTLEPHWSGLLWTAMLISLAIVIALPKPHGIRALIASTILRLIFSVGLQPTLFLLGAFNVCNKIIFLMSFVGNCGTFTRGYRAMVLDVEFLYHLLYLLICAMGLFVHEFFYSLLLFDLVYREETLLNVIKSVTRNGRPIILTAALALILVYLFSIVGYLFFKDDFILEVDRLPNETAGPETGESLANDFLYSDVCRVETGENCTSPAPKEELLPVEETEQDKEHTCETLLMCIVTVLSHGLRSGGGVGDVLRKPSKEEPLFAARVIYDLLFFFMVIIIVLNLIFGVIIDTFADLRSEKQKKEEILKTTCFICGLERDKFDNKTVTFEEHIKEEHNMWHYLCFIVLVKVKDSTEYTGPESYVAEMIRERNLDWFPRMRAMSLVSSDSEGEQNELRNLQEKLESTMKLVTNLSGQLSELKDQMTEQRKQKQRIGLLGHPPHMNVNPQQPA
smiles,measurement,setting,value
CCN(CC)CC.CCN(CC)CC.CCN(CC)CC.O=P(O)(O)O[C@@H]1O[C@H](CO)[C@@H](OP(=O)(O)O)[C@H](OP(=O)(O)O)[C@H]1O,Kd,[1],11.2 nM
same,Activity,[2],75.2%
same,Ratio,[3],7
same,Stability,[4],Stable
same,Stability,[5],Stable
same,EC50,[6],80 nM
same,Stability,[7],Unstable
same,Stability,[8],Unstable
Nc1ncnc2c1ncn2[C@@H]1O[C@H](CO)[C@@H](O[C@H]2O[C@H](CO)[C@@H](OP(=O)(O)O)[C@H](OP(=O)(O)O)[C@H]2O)[C@H]1OP(=O)(O)O [ADENOPHOSTIN A],Kd,[1],1.4 nM
same,Ratio,[3],17
same,EC50,[6],24 nM
CO[C@H]1O[C@H](COP(=O)(O)O)[C@@H](O)[C@H](OP(=O)(O)O)[C@H]1OP(=O)(O)O,Activity,[9],4.3%
CO[C@@H]1O[C@@H](COP(=O)(O)O)[C@H](O)[C@@H](OP(=O)(O)O)[C@@H]1OP(=O)(O)O,Kd,[1],1230 nM
same,EC50,[10],87700 nM
same,Ratio,[11],132
same,Ratio,[12],71
same,Activity,[13],56.2%
CO[C@@H]1O[C@@H](COP(=O)(O)O)[C@H](OP(=O)(O)O)[C@@H](O)[C@@H]1OP(=O)(O)O,Kd,[1],549 nM
same,EC50,[10],104000 nM
same,Ratio,[11],462
same,Ratio,[12],191
same,Activity,[13],53.1%
O=P(OCc1ccccc1)(OCc1ccccc1)O[C@@H]1O[C@H](COCc2ccccc2)[C@@H](OP(=O)(OCc2ccccc2)OCc2ccccc2)[C@H](OP(=O)(OCc2ccccc2)OCc2ccccc2)[C@H]1OCc1ccccc1,degraded at 504 h,[14],30%
same,Drug metabolism,[15],Metabolite detected
CCN(CC)CC.CCN(CC)CC.CCN(CC)CC.O=P(O)(O)O[C@H]1O[C@H](CO)[C@@H](OP(=O)(O)O)[C@H](OP(=O)(O)O)[C@H]1O,Kd,[1],129 nM
same,Activity,[2],78.8%
same,Ratio,[3],23
same,Stability,[4],Stable
same,Stability,[5],Stable
same,EC50,[6],2960 nM
same,Stability,[7],Unstable
same,Stability,[8],Unstable
CO[C@H]1O[C@H](COP(=O)(O)O)[C@@H](OP(=O)(O)O)[C@H](O)[C@H]1OP(=O)(O)O,Activity,[9],5.9%
